In ChEMBL document CHEMBL1154919, “Synthesis and biological evaluation of 12-aminoacylphorboids” (J Nat Prod, 2010):
Activity calls are given as the source filed them. No cut-off for these calls is given here.

What was measured:
[1] = test system: Human immunodeficiency virus 1; assay: Activation of latent recombinant HIV1 LTR-GFP gene expression infected in human Jurkat LAT-GFP cells assessed as GFP positive cells at 10 uM after 6 hrs by flow cytometry; format: functional, organism-based
How it was run: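 Jurkat-derived clone latently infected with recombinant virus carrying GFP under HIV-LTR promoter, exposed to compound for 6 h. Histograms shown are one of three independent experiments.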

[2] = test system: Human immunodeficiency virus 1; assay: Activation of latent recombinant HIV1 LTR-GFP gene expression infected in human Jurkat LAT-GFP cells assessed as GFP level at 10 uM after 6 hrs by flow cytometry in presence of pan-PKC inhibitor G06983 pretreated for 30 mins; format: functional, organism-based
How it was run: (§1)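 Jurkat LAT-GFP cells (latent HIV-LTR-driven GFP clone) pretreated 30 min with PKC inhibitor (1 µM), then stimulated with compound at 10 µM for 6 h.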

[3] = test system: Human immunodeficiency virus 1; assay: Activation of latent recombinant HIV1 LTR-GFP gene expression infected in human Jurkat LAT-GFP cells assessed as GFP level at 10 uM after 6 hrs by flow cytometry in presence of PKCinhibitor G06976 pretreated for 30 mins; format: functional, organism-based; how it was run: as §1
[4] = target: Protein kinase C alpha type (Homo sapiens) (UniProt P17252); assay: Activation of PKCalpha assessed as [32P] incorporation after 10 mins by scintillation counting
[5] = target: Protein kinase C delta type (Homo sapiens) (UniProt Q05655); assay: Activation of PKCdelta assessed as [32P] incorporation after 10 mins by scintillation counting
[6] = target: Protein kinase C delta type (Homo sapiens) (UniProt Q05655); assay: Activation of PKCdelta in human Jurkat cells assessed as enzyme phosphorylation after 15 mins by Western blotting; format: cell-based
How it was run: (§2)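 Jurkat LAT-GFP cells (10^6 cells/ml) exposed for 15 min to compound (increasing concentrations) or TPA 1 µM. Lysed in HEPES pH 8.0 buffer with 0.5% NP-40 and protease/phosphatase inhibitors. 30 µg protein run on 10% SDS-PAGE, blotted to nitrocellulose, probed with anti-phospho-PKCδ (Thr505) and anti-panPKC, ECL detection.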

[7] = test system: Human immunodeficiency virus 1; assay: Activation of latent recombinant HIV1 LTR-GFP gene expression infected in human Jurkat LAT-GFP cells assessed as GFP positive cells after 6 hrs by flow cytometry relative to control; format: functional, organism-based
How it was run: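 Jurkat-derived clone latently carrying recombinant virus with GFP under the HIV-LTR promoter, stimulated with compound at the indicated concentrations for 6 h.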

[8] = target: T1, Prostaglandin G/H synthase 2 (Rattus norvegicus) (UniProt P35355); assay: Inhibition of COX2 in LPS-stimulated rat microglia after 24 hrs by immunoblotting
T1 sequence (whole entry): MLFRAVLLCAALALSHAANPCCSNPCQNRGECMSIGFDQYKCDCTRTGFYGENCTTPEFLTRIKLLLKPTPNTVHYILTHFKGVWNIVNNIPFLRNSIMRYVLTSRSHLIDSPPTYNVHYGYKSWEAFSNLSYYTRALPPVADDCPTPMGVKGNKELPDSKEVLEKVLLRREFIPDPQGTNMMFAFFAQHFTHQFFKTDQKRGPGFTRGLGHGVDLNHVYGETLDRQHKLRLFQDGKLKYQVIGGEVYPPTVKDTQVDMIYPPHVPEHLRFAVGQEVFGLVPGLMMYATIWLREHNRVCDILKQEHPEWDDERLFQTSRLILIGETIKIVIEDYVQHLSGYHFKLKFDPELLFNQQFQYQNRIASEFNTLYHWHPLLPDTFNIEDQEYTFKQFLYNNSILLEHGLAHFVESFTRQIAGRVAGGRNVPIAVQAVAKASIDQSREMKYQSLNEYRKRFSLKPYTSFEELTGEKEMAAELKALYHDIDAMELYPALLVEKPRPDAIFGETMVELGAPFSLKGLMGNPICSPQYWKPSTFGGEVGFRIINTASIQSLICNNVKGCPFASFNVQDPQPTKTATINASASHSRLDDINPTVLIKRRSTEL

[9] = target: T1, Prostaglandin G/H synthase 2 (Rattus norvegicus); assay: Inhibition of COX2 in LPS-stimulated rat microglia assessed as PGE2 release after 24 hrs by enzyme immunoassay
[10] = target: Protein kinase C delta type (Homo sapiens) (UniProt Q05655); assay: Activation of PKCdelta in human Jurkat cells assessed as enzyme phosphorylation at 1 uM after 15 mins by Western blotting; format: cell-based; how it was run: as §2

Sequence of Protein kinase C delta type (Homo sapiens) (Q05655 whole entry, looked up): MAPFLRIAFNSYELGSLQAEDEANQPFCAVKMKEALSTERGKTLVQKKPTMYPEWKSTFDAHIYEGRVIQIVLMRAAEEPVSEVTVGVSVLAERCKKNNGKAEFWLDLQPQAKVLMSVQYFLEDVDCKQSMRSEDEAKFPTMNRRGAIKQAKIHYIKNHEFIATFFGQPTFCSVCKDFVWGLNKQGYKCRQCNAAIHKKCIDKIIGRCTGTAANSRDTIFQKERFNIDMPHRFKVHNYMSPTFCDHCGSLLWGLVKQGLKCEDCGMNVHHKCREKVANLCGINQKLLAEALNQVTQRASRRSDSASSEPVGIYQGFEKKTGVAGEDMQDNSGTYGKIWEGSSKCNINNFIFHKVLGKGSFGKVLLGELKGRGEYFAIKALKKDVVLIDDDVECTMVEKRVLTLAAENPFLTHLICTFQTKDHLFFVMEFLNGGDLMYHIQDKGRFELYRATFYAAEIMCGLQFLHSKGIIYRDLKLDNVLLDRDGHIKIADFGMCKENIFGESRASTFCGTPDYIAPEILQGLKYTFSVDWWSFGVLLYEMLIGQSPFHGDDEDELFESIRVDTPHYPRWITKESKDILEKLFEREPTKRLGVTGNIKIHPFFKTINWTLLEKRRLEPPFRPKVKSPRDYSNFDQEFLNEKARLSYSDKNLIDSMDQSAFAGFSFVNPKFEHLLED

**Q.** How did the Activity [1] turn out when `CC(=O)O[C@@]12[C@H](OC(=O)[C@@H](N)C(C)C)[C@@H](C)[C@]3(O)[C@@H]4C=C(C)C(=O)[C@@H]4CC(CO)=C[C@H]3[C@@H]1C2(C)C` was run?
**A.** Its Activity is “inactive”.

**Q.** With `CC(=O)O[C@@]12[C@H](OC(=O)[C@H](N)C(C)C)[C@@H](C)[C@]3(O)[C@@H]4C=C(C)C(=O)[C@@H]4CC(CO)=C[C@H]3[C@@H]1C2(C)C` as the compound, how does the Activity [1] read?
**A.** The Activity was “inactive”.

**Q.** `CC(=O)O[C@@]12[C@H](OC(=O)[C@H](C(C)C)N(C)C)[C@@H](C)[C@]3(O)[C@@H]4C=C(C)C(=O)[C@@H]4CC(CO)=C[C@H]3[C@@H]1C2(C)C` was tested. Which Activity [2] did it give?
**A.** The Activity was “Active”.

**Q.** What about the Activity [1] of the same compound?
**A.** Its Activity is “Active”.

**Q.** What about the Activity [3] of the same compound?
**A.** Its Activity is “Active”.

**Q.** What about the Activity [4] of the same compound?
**A.** Its Activity is “Dose-dependent effect”.

**Q.** What about the Activity [5] of the same compound?
**A.** The Activity was “Dose-dependent effect”.

**Q.** What about the Activity [6] of the same compound?
**A.** The Activity was “Active”.

**Q.** `CC(=O)O[C@@]12[C@H](OC(=O)CN(C)C)[C@@H](C)[C@]3(O)[C@@H]4C=C(C)C(=O)[C@@H]4CC(CO)=C[C@H]3[C@@H]1C2(C)C` was tested. Which Activity [1] did it give?
**A.** The Activity was “inactive”.

**Q.** And the Activity [4]?
**A.** Its Activity is “inactive”.

**Q.** And the Activity [5]?
**A.** The Activity was “inactive”.

**Q.** With `CCCCCCCCCCCCCC(=O)O[C@@H]1[C@@H](C)[C@@]2(O)[C@@H](C=C(CO)C[C@]3(O)C(=O)C(C)=C[C@@H]23)[C@@H]2C(C)(C)[C@]12OC(C)=O` as the compound, how does the Activity [7] read?
**A.** Its Activity is “Active”.

**Q.** For `CC(=O)O[C@@]12[C@H](OC(=O)[C@@H](C(C)C)N(C)C)[C@@H](C)[C@]3(O)[C@@H]4C=C(C)C(=O)[C@@H]4CC(CO)=C[C@H]3[C@@H]1C2(C)C`, which Activity [2] is on record?
**A.** Its Activity is “Active”.

**Q.** What about the Activity [1] of the same compound?
**A.** The Activity was “Active”.

**Q.** What about the Activity [3] of the same compound?
**A.** The Activity was “Active”.

**Q.** And the inhibition [8]?
**A.** The inhibition was “Active”.

**Q.** And the Activity [9]?
**A.** Its Activity is “inactive”.

**Q.** `CN[C@H](C(=O)O[C@@H]1[C@@H](C)[C@]2(O)[C@@H]3C=C(C)C(=O)[C@@H]3CC(CO)=C[C@H]2[C@@H]2C(C)(C)[C@]12OC(C)=O)C(C)C` was tested. Which Activity [1] did it give?
**A.** The Activity was “inactive”.

**Q.** How did the Activity [10] turn out when `CCCCCCCCCCCCCC(=O)O[C@@H]1[C@@H](C)[C@]2(O)[C@@H]3C=C(C)C(=O)[C@@]3(O)[C@H](O)C(CO)=C[C@H]2[C@@H]2C(C)(C)[C@]12OC(C)=O` was run?
**A.** Its Activity is “Active”.
